Reference: ChEMBL document CHEMBL1949557, “Discovery of INCB3284, a Potent, Selective, and Orally Bioavailable hCCR2 Antagonist” (ACS Med Chem Lett, 2011)

Tests used:
[1] = molecular target: T1, C-C chemokine receptor type 2 (Homo sapiens, UniProt P41597); experiment: Displacement of [125I]MCP1 from CCR2 in human PBMC at 1 uM after 30 mins by gamma counter
Target sequence in this assay (P41597 whole entry, looked up): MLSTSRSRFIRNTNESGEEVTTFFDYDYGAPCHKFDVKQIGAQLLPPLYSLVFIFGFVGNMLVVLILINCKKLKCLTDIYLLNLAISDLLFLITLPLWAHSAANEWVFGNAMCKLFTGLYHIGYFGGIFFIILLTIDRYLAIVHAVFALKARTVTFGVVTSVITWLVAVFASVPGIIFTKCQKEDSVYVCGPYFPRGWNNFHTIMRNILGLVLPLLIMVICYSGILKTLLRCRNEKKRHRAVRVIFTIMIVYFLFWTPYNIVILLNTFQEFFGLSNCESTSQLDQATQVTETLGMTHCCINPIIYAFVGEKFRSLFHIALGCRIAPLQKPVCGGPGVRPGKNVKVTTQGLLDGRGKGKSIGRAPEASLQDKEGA

[2] = test system: Mus musculus; experiment: Dose normalized AUC in mouse at 10 mg/kg, po; assay type: ADME, organism-based; design: dose 10 mg/kg, route oral; settings: in vivo
Summary of the method: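 Mouse oral PK screen by cassette dosing at 10 mg/kg, three animals per cassette. AUC is dose-normalized.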

[3] = molecular target: T1, C-C chemokine receptor type 2; experiment: Displacement of [125I]MCP1 from CCR2 in human PBMC after 30 mins by gamma counter
Target sequence in this assay (P41597 whole entry): as the sequence (P41597 whole entry, looked up) above

[4] = molecular target: C-C chemokine receptor type 2 (Mus musculus, UniProt P51683); experiment: Displacement of [125I]MCP1 from mouse CCR2 after 30 mins by gamma counter
Chain of C-C chemokine receptor type 2 (Mus musculus, UniProt P51683) (P51683 whole entry): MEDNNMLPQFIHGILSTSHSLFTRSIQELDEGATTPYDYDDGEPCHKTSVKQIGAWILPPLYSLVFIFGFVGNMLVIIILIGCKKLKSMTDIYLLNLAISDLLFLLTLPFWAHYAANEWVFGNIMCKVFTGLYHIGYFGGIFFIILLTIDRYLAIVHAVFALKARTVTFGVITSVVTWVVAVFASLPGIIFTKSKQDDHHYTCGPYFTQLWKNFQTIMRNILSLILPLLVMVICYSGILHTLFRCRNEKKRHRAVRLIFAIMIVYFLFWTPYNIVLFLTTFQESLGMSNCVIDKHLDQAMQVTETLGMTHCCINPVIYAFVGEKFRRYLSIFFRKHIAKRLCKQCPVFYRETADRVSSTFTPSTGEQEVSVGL

| Compound | inhibition [1] [%] | AUC/dose [2] [nM·h] | IC50 [3] [nM] | IC50 [4] [nM] |
| --- | --- | --- | --- | --- |
| O=C(CNC(=O)c1cccc(C(F)(F)F)c1)N[C@@H]1CCN([C@H]2CC[C@](O)(c3cncnc3)CC2)C1 | < 50 |  |  |  |
| O=C(CNC(=O)c1cccc(C(F)(F)F)c1)N[C@@H]1CCN([C@H]2CC[C@](O)(c3ncccn3)CC2)C1 | < 50 |  |  |  |
| O=C(CNC(=O)c1cccc(C(F)(F)F)c1)N[C@@H]1CCN([C@H]2CC[C@@](O)(c3ncccn3)CC2)C1 |  | 1442 | 10.3 |  |
| Cc1ccc([C@]2(O)CC[C@H](N3CC[C@@H](NC(=O)CNC(=O)c4cccc(C(F)(F)F)c4)C3)CC2)cc1 |  |  | 1 | 18 |
| O=C(CNC(=O)c1cccc(C(F)(F)F)c1)N[C@@H]1CCN([C@H]2CC[C@@](O)(c3ccnnc3)CC2)C1 |  | 80 | 4.9 |  |
| CCOc1ccc([C@]2(O)CC[C@H](N3CC[C@@H](NC(=O)CNC(=O)c4cccc(C(F)(F)F)c4)C3)CC2)cn1 |  | 287 | 3.2 |  |
| O=C(CNC(=O)c1cccc(C(F)(F)F)c1)N[C@@H]1CCN([C@H]2CC[C@](O)(c3cccnc3)CC2)C1 | < 50 |  |  |  |
| O=C(CNC(=O)c1cccc(C(F)(F)F)c1)N[C@@H]1CCN([C@H]2CC[C@](O)(c3ccncc3)CC2)C1 (mixture of isomers) | < 50 |  |  |  |
| O=C(CNC(=O)c1cccc(C(F)(F)F)c1)N[C@@H]1CCN([C@H]2CC[C@](O)(c3ccccn3)CC2)C1 | < 50 |  |  |  |
| O=C(CNC(=O)c1cccc(C(F)(F)F)c1)N[C@@H]1CCN([C@H]2CC[C@@](O)(c3cccnn3)CC2)C1 |  | 155 | 7.3 |  |
| O=C(CNC(=O)c1cccc(C(F)(F)F)c1)N[C@@H]1CCN([C@H]2CC[C@@](O)(c3ccncn3)CC2)C1 |  | 930 | 7.8 |  |
| O=C(CNC(=O)c1cccc(C(F)(F)F)c1)N[C@@H]1CCN([C@H]2CC[C@@](O)(c3ccncc3)CC2)C1 |  | 100 | 4.3 |  |
| COc1ccc([C@]2(O)CC[C@@H](N3CC[C@@H](NC(=O)CNC(=O)c4cccc(C(F)(F)F)c4)C3)CC2)cn1 | < 50 |  |  |  |
| Cc1ccc([C@]2(O)CC[C@H](N3CC[C@@H](NC(=O)CNC(=O)c4cccc(C(F)(F)F)c4)C3)CC2)cn1 |  | 127 | 2.4 |  |
| O=C(CNC(=O)c1cccc(C(F)(F)F)c1)N[C@@H]1CCN([C@H]2CC[C@](O)(c3cnccn3)CC2)C1 | < 50 |  |  |  |
| O=C(CNC(=O)c1cccc(C(F)(F)F)c1)N[C@@H]1CCN([C@H]2CC[C@](O)(c3ccnnc3)CC2)C1 | < 50 |  |  |  |
| Cc1ccc([C@]2(O)CC[C@@H](N3CC[C@@H](NC(=O)CNC(=O)c4cccc(C(F)(F)F)c4)C3)CC2)cn1 | < 50 |  |  |  |
| CCOc1ccc([C@]2(O)CC[C@@H](N3CC[C@@H](NC(=O)CNC(=O)c4cccc(C(F)(F)F)c4)C3)CC2)cn1 | < 50 |  |  |  |
| O=C(CNC(=O)c1cccc(C(F)(F)F)c1)N[C@@H]1CCN([C@H]2CC[C@@](O)(c3cnccn3)CC2)C1 |  | 1550 | 10.9 |  |
| O=C(CNC(=O)c1cccc(C(F)(F)F)c1)N[C@@H]1CCN([C@H]2CC[C@](O)(c3cccnn3)CC2)C1 | < 50 |  |  |  |
| O=C(CNC(=O)c1cccc(C(F)(F)F)c1)N[C@@H]1CCN([C@H]2CC[C@@](O)(c3cccnc3)CC2)C1 |  | 50 | 2.6 |  |
| O=C(CNC(=O)c1cccc(C(F)(F)F)c1)N[C@@H]1CCN([C@H]2CC[C@@](O)(c3ccccn3)CC2)C1 |  | 2812 | 3.2 |  |
| O=C(CNC(=O)c1cccc(C(F)(F)F)c1)N[C@@H]1CCN([C@H]2CC[C@](O)(c3ccncn3)CC2)C1 | < 50 |  |  |  |
| O=C(CNC(=O)c1cccc(C(F)(F)F)c1)N[C@@H]1CCN([C@H]2CC[C@@](O)(c3cncnc3)CC2)C1 |  |  | 14 |  |
| Cc1ccc([C@]2(O)CC[C@H](N3CC[C@H](NC(=O)CNC(=O)c4cccc(C(F)(F)F)c4)C3)CC2)cc1 |  |  | > 1000 |  |
